Measured values: ChEMBL document CHEMBL1153612, “Synthesis and antitumor activity of novel dithiocarbamate substituted chromones” (Eur J Med Chem, 2009)

Legend:
Format in all cases: functional, cell-based
HeLa = experiment: Antiproliferative activity against human HeLa cells after 72 hrs by MTT assay
Procedure, shortened: (§1)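 Cells seeded at 8000 per well in 96-well plates, exposed to compound for 72 h. MTT added at 0.5 mg/mL final and incubated 4 h. Formazan dissolved in DMSO, absorbance read at 570 nm. IC50 is the concentration giving 50% reduction in cell growth, reported as the mean of three repeated experiments.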

[1] = Antiproliferative activity against human MDA-MB-435S cells after 72 hrs by MTT assay; procedure, shortened: as §1
SW480 = experiment: Antiproliferative activity against human SW480 cells after 72 hrs by MTT assay; settings: SW480, 72 h; procedure, shortened: as §1
HEp-2 = experiment: Antiproliferative activity against human Hep2 cells after 72 hrs by MTT assay; settings: HEp-2, 72 h; procedure, shortened: as §1
MCF7 = experiment: Antiproliferative activity against human MCF7 cells after 72 hrs by MTT assay; settings: MCF7, 72 h; procedure, shortened: as §1
[2] = Antiproliferative activity against human LM7 cells after 72 hrs by MTT assay; settings: LM7, 72 h; procedure, shortened: as §1

SMILES: O=c1c(SC(=S)N2CCCC2)coc2ccccc12
- IC50 (HeLa): 3.8 µM
- IC50 [1]: 1.9 µM
- IC50 (SW480): > 25 µM
- IC50 (HEp-2): 7.4 µM
- IC50 (MCF7): 12.2 µM

SMILES: O=c1c(CSC(=S)N2CCN(Cc3ccccc3)CC2)coc2ccccc12
- IC50 (HeLa): 7.9 µM
- IC50 [2]: 19.1 µM
- IC50 [1]: 4.4 µM
- IC50 (SW480): 4.5 µM
- IC50 (HEp-2): 2.9 µM
- IC50 (MCF7): 9.6 µM

SMILES: O=c1cc(CSC(=S)N2CCOCC2)oc2ccccc12
- IC50 (HeLa): 35.6 µM
- IC50 [2]: 25.2 µM
- IC50 [1]: 22.2 µM
- IC50 (SW480): 24.4 µM
- IC50 (HEp-2): > 25 µM
- IC50 (MCF7): 21 µM

SMILES: O=c1c(Cl)c(CSC(=S)N2CCCC2)oc2ccccc12
- IC50 (HeLa): 0.7 µM
- IC50 [2]: 1.9 µM
- IC50 [1]: 1.8 µM
- IC50 (SW480): 1.4 µM
- IC50 (HEp-2): 0.6 µM
- IC50 (MCF7): 2.3 µM

SMILES: CCN(CC)C(=S)SCc1cc(=O)c2cc(Cl)ccc2o1
- IC50 (HeLa): 8.7 µM
- IC50 [2]: 8.8 µM
- IC50 [1]: 23.5 µM
- IC50 (SW480): > 25 µM
- IC50 (HEp-2): 8.8 µM
- IC50 (MCF7): > 25 µM

SMILES: O=c1cc(CSC(=S)N2CCCC2)oc2ccc(Cl)cc12
- IC50 (HeLa): > 40 µM
- IC50 [2]: > 25 µM
- IC50 [1]: > 25 µM
- IC50 (SW480): > 25 µM
- IC50 (HEp-2): > 40 µM
- IC50 (MCF7): > 25 µM

SMILES: CCOC(=O)c1cc(=O)c2cc(CSC(=S)N3CCCC3)ccc2o1
- IC50 (HeLa): 6.6 µM
- IC50 [2]: 18 µM
- IC50 [1]: 3.4 µM
- IC50 (SW480): > 25 µM
- IC50 (HEp-2): 8.9 µM
- IC50 (MCF7): > 25 µM

SMILES: O=c1cc(CSC(=S)N2CCCCC2)oc2ccc(Cl)cc12
- IC50 (HeLa): > 25 µM
- IC50 [2]: 13.8 µM
- IC50 [1]: 3 µM
- IC50 (SW480): 2.5 µM
- IC50 (HEp-2): 1.6 µM
- IC50 (MCF7): > 25 µM

SMILES: CC(C)N(C(=S)SCc1coc2ccc(Cl)cc2c1=O)C(C)C
- IC50 (HeLa): > 25 µM
- IC50 [2]: > 25 µM
- IC50 [1]: > 25 µM
- IC50 (SW480): > 25 µM
- IC50 (HEp-2): 4.2 µM

SMILES: CN1CCN(C(=S)SCc2coc3ccccc3c2=O)CC1
- IC50 (HeLa): 5.9 µM
- IC50 [2]: 17.6 µM
- IC50 [1]: 2.2 µM
- IC50 (HEp-2): 2.4 µM
- IC50 (MCF7): 22.9 µM

SMILES: O=c1c(CSC(=S)N2CCN(C(c3ccc(F)cc3)c3ccc(F)cc3)CC2)coc2ccccc12
- IC50 (HeLa): > 25 µM
- IC50 [2]: > 25 µM
- IC50 [1]: > 40 µM
- IC50 (SW480): > 40 µM
- IC50 (HEp-2): 9.6 µM
- IC50 (MCF7): > 30 µM

SMILES: Cc1ccc2occ(CSC(=S)N3CCCC3)c(=O)c2c1
- IC50 (HeLa): 4.4 µM
- IC50 [2]: 3.4 µM
- IC50 [1]: 1.9 µM
- IC50 (SW480): 5.9 µM
- IC50 (HEp-2): 3.6 µM
- IC50 (MCF7): 41.4 µM

SMILES: CC(C)N(C(=S)SCc1cc(=O)c2cc(Cl)ccc2o1)C(C)C
- IC50 (HeLa): > 30 µM
- IC50 [2]: > 30 µM
- IC50 [1]: > 25 µM
- IC50 (SW480): > 25 µM
- IC50 (HEp-2): 22.7 µM
- IC50 (MCF7): > 25 µM

SMILES: O=c1c(CSC(=S)N2CCOCC2)coc2ccccc12
- IC50 [2]: 12 µM
- IC50 [1]: 3.9 µM
- IC50 (SW480): 5.9 µM
- IC50 (HEp-2): 4.4 µM
- IC50 (MCF7): 4 µM

SMILES: O=c1cc(CSC(=S)N2CCN(c3ccccc3)CC2)oc2ccc(Cl)cc12
- IC50 (HeLa): 25.9 µM
- IC50 [2]: 15.9 µM
- IC50 [1]: 18.6 µM
- IC50 (SW480): 21.2 µM
- IC50 (HEp-2): 15.9 µM
- IC50 (MCF7): > 25 µM

SMILES: O=c1cc(CSC(=S)N2CCCCC2)oc2ccccc12
- IC50 (HeLa): > 25 µM
- IC50 [2]: > 25 µM
- IC50 [1]: > 25 µM
- IC50 (SW480): 13.7 µM
- IC50 (HEp-2): 12 µM
- IC50 (MCF7): > 25 µM

SMILES: CCOC(=O)c1cc(=O)c2cc(CSC(=S)N3CCCCC3)ccc2o1
- IC50 (HeLa): 5.8 µM
- IC50 [2]: 16.9 µM
- IC50 [1]: 2.9 µM
- IC50 (SW480): > 25 µM
- IC50 (HEp-2): 3.4 µM
- IC50 (MCF7): 21.9 µM

SMILES: O=c1c(CSC(=S)N2CCOCC2)coc2ccc(Cl)cc12
- IC50 (HeLa): 2 µM
- IC50 [2]: 6.2 µM
- IC50 [1]: 0.6 µM
- IC50 (SW480): 6.2 µM
- IC50 (HEp-2): 0.9 µM
- IC50 (MCF7): 8.1 µM

SMILES: O=c1c(CSC(=S)N2CCCCC2)coc2ccccc12
- IC50 (HeLa): 2.3 µM
- IC50 [2]: 4.6 µM
- IC50 [1]: 0.47 µM
- IC50 (SW480): 1.2 µM
- IC50 (HEp-2): 0.39 µM
- IC50 (MCF7): 1.7 µM

SMILES: O=c1c(CSC(=S)N2CCN(c3ccccc3)CC2)coc2ccccc12
- IC50 (HeLa): 7.1 µM
- IC50 [2]: 2.9 µM
- IC50 [1]: 9.7 µM
- IC50 (SW480): 5.2 µM
- IC50 (HEp-2): 16.7 µM
- IC50 (MCF7): > 30 µM

SMILES: O=c1c(CSC(=S)N2CCCC2)coc2ccc(Cl)cc12
- IC50 (HeLa): 1.3 µM
- IC50 [2]: 2.6 µM
- IC50 [1]: 6.4 µM
- IC50 (SW480): 7.8 µM
- IC50 (HEp-2): 2.1 µM
- IC50 (MCF7): 0.6 µM

SMILES: O=c1c(SC(=S)N2CCCC2)coc2ccc(Cl)cc12
- IC50 (HeLa): 16.3 µM
- IC50 [2]: 24.6 µM
- IC50 [1]: 24 µM
- IC50 (SW480): > 25 µM
- IC50 (HEp-2): 26 µM
- IC50 (MCF7): > 25 µM

SMILES: COc1ccc2c(=O)c(CSC(=S)N3CCOCC3)coc2c1
- IC50 (HeLa): 9.5 µM
- IC50 [2]: > 40 µM
- IC50 [1]: > 40 µM
- IC50 (SW480): 7.1 µM
- IC50 (HEp-2): 4.8 µM
- IC50 (MCF7): 11.8 µM
